Vif imaging: inhibitors of HIV Vif; HEK293T cells, Vif self-association by quenched fluorescence, imaging, 24 h; 340,000 tested, 0.35% active; inhibition, % at 7.49 µM; in the data active = inhibition above about 50%, passing the limit was not always enough; inconclusive = no clear call, values can overlap the other calls; inactive = below about 31%
Wnt act: activates Wnt/beta-catenin signaling in a reporter cell assay; activation, % at 9.35 µM; 300,000 tested, 1.2% active; activator, plate reader; in the data active = activation above about 30%, passing the limit was not always enough; inconclusive = no clear call, values can overlap the other calls;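 note: 0% = neutral control wells and 100% = positive control wells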
esBAF inh: SWI/SNF esBAF complex inhibition | mouse ES cells, Bmi1-luciferase knock-in reporter, 24 h; 100% = twice the neutral-well signal | reporter increase, % at 12.5 µM | 350,000 tested, 2% active; in the data active = activation above about 40%; inconclusive = no clear call, values can overlap the other calls;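 note: 0% = median of the plate's neutral control wells and 100% = double that signal; a rise in the Bmi1 reporter signal indicates esBAF inhibition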
Xi reactivation: reactivates the inactive X chromosome in mouse fibroblasts; XiGFP mouse fibroblasts, % GFP-positive cells imaging, 3 d; cells co-treated with 5-aza-dC sensitizer; scaled so ellipticine positive control = 100%; activation, % at 7.58 µM; 360,000 tested, 0.055% active; AID 743238;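 active = mean normalized replicate activation at least 10% and every replicate at or above 10%; inconclusive = only one of the two criteria met; inactive = mean below 10% and not all replicates reach 10%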;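 note: 0% = median of on-plate neutral control wells and 100% = ellipticine 6 µM median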
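System: SV40-immortalized XiGFP fibroblast cells, line 68-5-11 / Incubation: 3-day compound exposure, then 15 min fixation at room temperature / Compound: single concentration per compound, delivered by pin transfer / Buffer or medium: DMEM plus 5-aza-dC sensitizer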
MITF act: activators of MITF-driven TRPM1 promoter activity in SK-MEL-5 cells | SK-MEL-5 TRPM1-promoter luciferase, 24 h; % of positive control, neutral wells = 0 | activation, % at 12.5 µM | 300,000 tested, 0.75% active;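 active = mean activation of at least 80% with every replicate also reaching 80%; inconclusive = mean reaches 80% but some replicate falls short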;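 note: 0% = neutral control wells and 100% = parthenolide positive control wells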
Active calls of the source: *; ? = inconclusive; · = no result shown. An excerpt weighted towards active compounds, which were near 2.6% of everything screened.

SMILES	Vif imaging	Wnt act	esBAF inh	Xi reactivation	MITF act
Cc1cccc(NC(=O)c2cc(-c3cc(C)c(C)cc3O)n[nH]2)c1	-4	?	70*	0	69
CN1CCN(c2ccc(S(=O)(=O)N3CCCCC3)cn2)CC1	-3	·	·	·	-2
CC(=O)c1ccc(Nc2nc(-c3cccnc3)cs2)cc1	1	4	52*	0	·
NC(=O)C1CCN(c2nc(-c3ccc4c(c3)OCCO4)cs2)CC1	·	-1	·	0	·
NC(N)=Nc1nc(C2COc3ccccc3O2)cs1 (centres undefined)	0	53*	·	0	51
CC(C)c1nnc(NC(=O)c2cccc(NC(=O)C(F)(F)F)c2)s1	-2	35*	·	0	50
CCCSc1nc2c(cnn2-c2ccccc2)c(=O)n1N	-7	41*	0	0	·
COc1ccc(NC(=S)NC(=O)c2ccc3c(c2)OCCO3)cc1	-1	-4	54*	0	70
CCOC(=O)N/N=C\c1ccccc1OC/C=C/c1ccccc1	-6	42*	46*	0	49
CCCNC(=O)N1CC2(CN(C(=O)CC3CC3)C2)c2c(n(C)c3cc(OC)ccc23)[C@@H]1CO	·	·	·	0	·
O=C(C[C@H]1C=C[C@H](NS(=O)(=O)c2ccccc2)[C@H](CO)O1)NCc1ccncn1	·	·	-2	0	·
CCC(=O)N(C)C[C@H]1Oc2ncc(C#Cc3ccccc3)cc2C(=O)N([C@H](C)CO)C[C@H]1C	·	·	-1	0	·
CCc1ccc2[nH]c(C(=O)Nc3ccc(F)cc3Br)cc2c1	5	1	2	0	-15
COc1ccc(-c2ccc(-c3noc(C)n3)c(OC)n2)cc1	·	·	?	·	91*
CC(=O)Nc1ccc2nc(-c3ccncc3)[nH]c2c1	19	-7	-2	·	-2
C/C(=N\Nc1ccc(C(=O)O)cc1)c1ccc2c(c1)Nc1ccccc1S2	-2	20	52*	0	124*
Cc1ccc(/C=N/NC(=O)c2cccs2)s1	13	·	50*	0	62
Cc1cc(-c2ccc(F)cc2)nc2cc(C(N)=O)nn12	0	·	·	·	-4
COc1c(C(=O)Nc2nccs2)ccc2ccccc12	-1	37*	42*	0	57
Cc1ccc(Cl)cc1N1CCN(C(c2cccnc2)c2nnnn2C2CCCCC2)CC1 (centres undefined)	71*	·	-2	·	-7
Cc1cc(OCCN2CCOCC2)ccc1Cl	-3	11	43*	0	71
O=C(OCC(=O)c1c[nH]c2ccccc12)C1=COCCO1	·	43*	64*	·	33
O=C(NCCS(=O)(=O)NCCc1ccccc1)c1ccc2c(c1)OCO2	4	-1	·	0	108*
O=C(Nc1ccc(F)cc1)c1nsc(Cl)c1Cl	-1	·	22	·	21
NS(=O)(=O)c1ccc(NCC2COc3ccccc3O2)c([N+](=O)[O-])c1 (centres undefined)	0	0	·	0	8
SMILES	Vif imaging	Wnt act	esBAF inh	Xi reactivation	MITF act
Oc1ccc(Nc2nc(-c3cccnc3)cs2)cc1	-5	·	39	·	·
Cc1ccnc(NCc2cc(C)ccc2O)c1	-2	-1	56*	0	·
CCn1cnc2cc(NCc3ccc(N(C)C)cc3)ccc21	-2	10	36	0	9
COc1cc(C(=O)OCC(=O)NCc2ccco2)cc(OC)c1OC	-1	-3	-8	·	-15
C/C(CC(=O)Nc1ccc([N+](=O)[O-])cc1)=N\NC(=O)c1ccccc1O	-10	0	45*	0	·
C/C(=N\Nc1nc2c(s1)CCCC2)c1ccccc1	-3	6	47*	·	76
Cc1occc1C(=O)NNC(=O)c1ccc(F)cc1	-1	-1	6	·	·
N/C(=N\OC(=O)c1ccco1)c1ccccc1	2	36*	?	·	95*
Cn1c(=O)[nH]c(=O)c2c1nc([N+](=O)[O-])n2Cc1ccccc1	99*	-12	·	2	-99
COC(=O)CSC(C(=O)Nc1ccc(C)c(C)c1)c1ccccc1 (centres undefined)	-1	35*	-1	·	29
N#CCSc1ccc(-c2nc3ccccc3[nH]2)cn1	-13	34*	·	0	72
O=C(c1ccc(-c2ccccc2Cl)o1)N1CCN(S(=O)(=O)c2cccs2)CC1	-12	10	·	0	87*
COc1cc(Cl)ccc1OCc1cc(C(=O)N(C)CC2CCCCO2)no1 (centres undefined)	1	40*	70*	0	50
COc1ccc(-c2cc(C(=O)O)no2)cc1	3	1	·	0	3
CCOC(=O)c1cnc2c(ccc3ccccc32)c1NCCO	-9	-12	36	·	11
Cc1cccnc1NC(N)=S	-2	1	·	0	0
C[C@@H]1CN([C@@H](C)CO)C(=O)c2cc(NS(=O)(=O)c3cn(C)cn3)ccc2O[C@@H](C)CCCCO[C@@H]1CN(C)S(=O)(=O)c1cn(C)cn1	·	·	-5	0	·
CCc1cc(C(=O)Nc2ncccc2O)sc1C	0	37*	·	0	2
C[C@H]1CN([C@@H](C)CO)C(=O)CCCn2cc(nn2)CO[C@H]1CN(C)S(=O)(=O)c1ccccc1F	·	·	3	0	·
CC(=O)[C@@]1(O)Cc2c(O)c3c(c(O)c2[C@H](O[C@H]2C[C@H](N)[C@H](O)[C@H](C)O2)C1)C(=O)c1ccccc1C3=O	66*	25	-82	109*	·
Cc1nn(-c2ccccc2)c(C)c1C(=O)OCC(=O)NC12CC3CC(CC(C3)C1)C2	-3	0	50*	·	19
Cc1cc(NC(=O)CC2CCCC2)ccc1Br	-2	13	65*	0	63
C/C=C/c1cnc2c(c1)C(=O)N([C@H](C)CO)C[C@@H](C)[C@@H](CN(C)Cc1cccc(C(=O)O)c1)O2	·	·	-5	-1	·
COc1ccc(NC(=O)Nc2cccc3c2O[C@@H](CN(C)S(=O)(=O)c2ccc(Cl)cc2)[C@H](C)CN([C@H](C)CO)C3=O)cc1	·	·	3	0	·
CCCn1cnc2cc(NCc3ccccc3O)ccc21	-9	8	57*	0	30
COC(=O)[C@H]1[C@H](CO)[C@H]2Cn3c(ccc(-c4ccccc4OC)c3=O)[C@H]2N1CC1CCCC1	·	·	-2	0	·
C[C@@H]1CN([C@@H](C)CO)C(=O)c2cc(C3=CCCCC3)cnc2O[C@H]1CN(C)C(=O)c1ccccc1	·	·	3	-1	·
C[C@@H]1CCCCO[C@H](CN(C)S(=O)(=O)c2cccs2)[C@H](C)CN([C@@H](C)CO)C(=O)c2cc(NS(=O)(=O)c3ccc(F)cc3)ccc2O1	·	·	5	0	·
N/C(=N\OC(=O)/C=C/c1ccccc1Cl)c1ccncc1	6	13	·	0	?

Screening data (PubChem)
